Source: ChEMBL document CHEMBL5034012, “Procainamide-SAHA Fused Inhibitors of hHDAC6 Tackle Multidrug-Resistant Malaria Parasites” (J Med Chem, 2021)
pIC50: −log10 of the molar value. Activity calls are given as the source filed them. The rule behind the calls is not given here.

Key:
[1] = test system: Plasmodium falciparum; test: Antiplasmodial activity against asynchronous asexual culture of Plasmodium falciparum NF54 assessed as parasite growth inhibition; assay type: functional, organism-based
How it was run: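 Asynchronous asexual NF54 cultures exposed to 7-point, 2-step serial dilutions starting at 500nM. DHA served as positive control, DMSO as negative. IC50 interpolated from three independent experiments run in triplicate.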

[2] = test system: Plasmodium falciparum; test: Antiplasmodial activity against synchronized ring stage Plasmodium falciparum 3D7 assessed as parasite reduction rate in lag phase by measuring time required to achieve maximum speed of action at 10 times IC50 concentration; assay type: functional
How it was run: (§1)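 3D7 culture of mostly rings exposed to drug for 6, 24, 48, 72 or 96h. Then washed, serially diluted 1/3 in fresh RBC and grown 3 weeks. Growth read by SYBR-green I. Number of wells with growth used to back-calculate viable parasites at each time point and derive growth parameters. One experiment, run in duplicate.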

[3] = test system: Plasmodium falciparum; test: Antiplasmodial activity against synchronized ring stage Plasmodium falciparum 3D7 assessed as parasite reduction over one cycle upto 48 hrs at 10 times IC50 concentration; assay type: functional; conditions: time hrs <=48; how it was run: as §1
[4] = test system: Plasmodium falciparum; test: Antiplasmodial activity against Plasmodium falciparum 3D7 assessed as time to kill initial parasite load at 10 times IC50 concentration; assay type: functional
How it was run: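 Parasite reduction rate assay on 3D7 cultures containing mostly rings, with DHA and pyrimethamine as references. Exposure windows of 6, 24, 48, 72 and 96h; cells then washed, serially diluted 1/3 in fresh RBC and grown 3 weeks before SYBR-green I read-out. Number of wells with growth gives viable parasites per time point, per Sanz et al. One experiment in duplicate.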

[5] = test system: Plasmodium falciparum; test: Antiplasmodial activity against Cambodian multidrug-resistant Plasmodium falciparum isolate incubated for 96 hrs measured by SYBR Green 1 assay; assay type: functional, organism-based
How it was run: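 Cambodian isolates chosen by multidrug-resistance pattern, 10 per resistance type. Ring-synchronized cultures at 2% hematocrit and 1% starting parasitemia; 11-point 2-step dilutions from 500nM; 96h incubation, then SYBR-green I read-out. Mefloquine and monodesethylamodiaquine served as positive controls. Triplicate wells, one biological replicate per isolate.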

[6] = target: Histone deacetylase (Homo sapiens) (UniProt Q13547+O15379+Q9UBN7+Q92769+Q9UQL6+Q8WUI4+Q9BY41+Q96DB2+P56524+Q9UKV0+Q969S8); test: Inhibition of human HDAC using human HeLa cell nuclear extract 1 uM by fluorescence assay
How it was run: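 HeLa nuclear extract (3x10⁻³mg) incubated with compound and 43 µM Tosyl-Gly-Pro-Lys(Ac)-AMC. Buffer: 25mM Tris-HCl pH 8, 140mM NaCl, 3mM KCl, 1mM MgCl₂. Run 45 min at 37°C, then trypsin (1mg/mL) 15min at RT, then ethanol. AMC fluorescence read at ex 380/em 460nm. Background subtracted; data normalized to DMSO. Duplicates in ≥2 independent experiments.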

[7] = test system: HepG2; test: cells; assay type: functional, cell-based; conditions: Homo sapiens, HepG2, 72 h
[8] = test system: HL-60; test: cells; assay type: functional, cell-based; conditions: Homo sapiens, HL-60, 72 h
[9] = target: Histone deacetylase; test: Inhibition of human HDAC using human HeLa cell nuclear extract measured after 60 mins by fluorescence assay; assay type: tissue-based
[10] = test system: HL-60; test: Cytotoxicity against human HL-60 cells assessed as inhibition of cell proliferation at 10 uM measured after 72 hrs by ATPlite assay; assay type: functional
How it was run: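 Cells exposed to compound for 72h; viability read by ATPlite. DMSO control. Technical triplicates, at least two biological replicates. IC50 interpolated from the curves.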

[11] = test system: Plasmodium falciparum; test: Antiplasmodial activity against Plasmodium falciparum stage IIb-III gametocytes assessed as abnormal morphology by measuring rounded/swollen at highest concentration measured after 72 hrs using Geimsa staining based assay; assay type: functional
How it was run: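 Day-4 stage IIb-III gametocytes (asexuals removed by N-acetyl glucosamine), about 1% gametocytemia at 2% hematocrit, treated 72h at 10, 5, 1 or 0.5 µM against 0.1% DMSO. Then washed and recultured with daily medium changes. Morphology and parasitemia scored daily on Giemsa-stained thin smears.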

[12] = test system: Plasmodium falciparum; test: Antiplasmodial activity against Plasmodium falciparum NF54 late stage IV-V gametocytes assessed as reduction in number of exflagellation centers in at 1 uM treated for 72 hrs; assay type: functional, organism-based
How it was run: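 Synchronous gametocytes induced; asexual forms removed with N-acetyl glucosamine for 5 days. Day-9 stage IV-V gametocytes, about 1% gametocytemia at 2% hematocrit, treated 72h at 10, 5, 1 or 0.5 µM against 0.1% DMSO. Then washed and recultured with daily medium changes. […], pelleted cells mixed 1:1 with human serum. Exflagellation centers counted over ≥10 fields at 40× within one hour. Two independent experiments; one-way ANOVA.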

pIC50 [7]	pIC50 [8]	IC50 [9] [nM]	SMILES	pIC50 [1]	further results
< 4.00	< 5.00	–	CCC(CC)CCNC(=O)c1ccc(NC(=O)CCCCCCC(=O)NO)cc1	< 6.30	–
5.09	4.47	160	CCN(CC)CCCNC(=O)c1ccc(NC(=O)CCCCCCC(=O)NO)cc1	7.19	–
5.62	5.57	210	CCN(CC)c1ccc(NC(=O)CCCCCCC(=O)NO)cc1	6.62	–

More lines, now with the values behind:

SMILES	pIC50 [7]	pIC50 [8]	IC50 [9] [nM]	pIC50 [1]	further results
C[C@H]1[C@@H](O)O[C@@H]2O[C@@]3(C)CC[C@H]4[C@H](C)CC[C@@H]1[C@@]24OO3 [ARTENIMOL]	–	–	–	8.52	Time [2]: 0 h; log(activity) [3]: 5.12; LT99.9 [4]: 21.2 h
CCc1nc(N)nc(N)c1-c1ccc(Cl)cc1 [PYRIMETHAMINE]	–	–	–	–	Time [2]: 24 h; log(activity) [3]: 3.57; LT99.9 [4]: 44.1 h
CCNCc1cc(Nc2ccnc3cc(Cl)ccc23)ccc1O [DESETHYL AMODIAQUINE]	–	–	–	–	pIC50 [5]: 7.05
CCN(CC)CCNC(=O)c1ccc(NC(=O)CCCCC(=O)NO)cc1	–	–	–	6.39	inhibition [6]: 60%
CC(C)(C)OC(=O)N1CCC(NC(=O)c2ccc(NC(=O)CCCCCCC(=O)NO)cc2)CC1	3.82	5.60	–	6.33	–
O=C(CCCCCCC(=O)Nc1ccc(C(=O)NCCN2CCOCC2)cc1)NO	4.59	–	230	6.47	inhibition at 10 µM [10]: 40%
O=C(CCCCCCC(=O)Nc1ccccc1)NO [VORINOSTAT]	–	–	–	–	Activity [11]: <=90%; Activity [12]: inactive
